{"data": "Assay results from different studies", "target": "TGF-beta receptor type-2 (TGFBR2, Homo sapiens, UniProt P37173)"}
{"Structure (SMILES)": "COc1cnc(Nc2cccc(S(N)(=O)=O)c2)nc1N1CCN(c2ccccc2)CC1", "read-out": "binding", "method": "competition with immobilised ligand", "tested at": "1 µM", "remaining binding [%]": 100}
{"Structure (SMILES)": "CN(C)c1nccc(-c2cnc3ncccn23)n1", "read-out": "binding", "tested at": "1 µM", "remaining binding [%]": 76}
{"Structure (SMILES)": "CNC(=O)[C@@H]1CC[C@@H](n2c(-c3ccc4cnccc4c3)nc3ccc(C(=O)NCc4cccc(C(N)=O)c4)cc32)C1", "read-out": "binding", "method": "competition with immobilised ligand", "tested at": "1 µM", "remaining binding [%]": 100}
{"Structure (SMILES)": "C=CC(=O)N1CCC(C(=O)NCC(=O)N2CCN(c3nc(-c4cnc(N)nc4C(F)F)nc(N4CCOCC4)n3)CC2)CC1", "read-out": "binding", "method": "competition with immobilised ligand", "tested at": "1 µM", "remaining binding [%]": 88}
{"Structure (SMILES)": "COCCOc1nc(-c2ccc(Cl)nc2)nc2c1CN(C(=O)c1ncn3ccccc13)CC2", "read-out": "cell-free assay", "method": "competition with immobilised ligand", "tested at": "0.1 µM", "remaining binding [%]": 94}
{"Structure (SMILES)": "O=C(c1ccc(Nc2ncc(Cl)c(-c3ccc(Cl)s3)n2)cc1)N1CCC(N2CCCC2)CC1", "read-out": "binding", "method": "competition with immobilised ligand", "tested at": "1 µM", "remaining binding [%]": 100}
{"Structure (SMILES)": "CO[C@@H](C)c1c(Nc2ccc([C@@H](N(C)C(=O)C3CCS(=O)(=O)CC3)C(F)(F)F)cc2)cnc2cc(Cl)nn12", "read-out": "cell-free assay", "method": "competition with immobilised ligand", "tested at": "1 µM", "remaining binding [%]": 100}
{"Structure (SMILES)": "COc1ncc2cc3ccccc3nc2c1C#N", "read-out": "cell-free assay", "method": "competition with immobilised ligand", "tested at": "5 µM", "remaining binding [%]": 100}
{"Structure (SMILES)": "O=C(NCCCN1CCOCC1)c1ccc(Nc2nccc(-c3cc4ccccc4s3)n2)cc1", "read-out": "binding", "method": "competition with immobilised ligand", "tested at": "1 µM", "remaining binding [%]": 64}
{"Structure (SMILES)": "O=C(NCC1CCOCC1)c1n[nH]cc1NC(=O)c1c(F)cccc1F", "read-out": "binding", "method": "competition with immobilised ligand", "tested at": "1 µM", "remaining binding [%]": 100}
{"Structure (SMILES)": "c1cnn2ncc(-c3ccnc(N4CCC45COC5)n3)c2c1", "read-out": "binding", "tested at": "1 µM", "remaining binding [%]": 36}
{"Structure (SMILES)": "CNCc1ccccc1-c1csc([C@H](C)Nc2nc(C)nc3cc(OC)c(OC)cc23)c1", "read-out": "cell-free assay", "method": "competition with immobilised ligand", "tested at": "1 µM", "remaining binding [%]": 97}
{"Structure (SMILES)": "O=C(NCCCN1CCOCC1)c1ccc(Nc2ncc(Cl)c(-c3ccc(Cl)s3)n2)cc1", "read-out": "binding", "method": "competition with immobilised ligand", "tested at": "1 µM", "remaining binding [%]": 100}
{"Structure (SMILES)": "C[C@H]1CCN(c2nccc(-c3cnn4ncccc34)n2)C1", "read-out": "binding", "tested at": "1 µM", "remaining binding [%]": 60}
{"Structure (SMILES)": "O=C(NS(=O)(=O)c1ccc(NCC2CCOCC2)c([N+](=O)[O-])c1)c1ccc(N2CCN(Cc3ccc(C(F)(F)F)cc3-c3ccc(Cl)cc3)CC2)cc1Oc1cnc2[nH]ccc2c1", "read-out": "cell-free assay", "method": "competition with immobilised ligand", "tested at": "1 µM", "remaining binding [%]": 76}
{"Structure (SMILES)": "COc1ccnn2ncc(-c3ccnc(N(C)C)n3)c12", "read-out": "binding", "tested at": "1 µM", "remaining binding [%]": 100}
{"Structure (SMILES)": "Nc1ncc2c(n1)-c1c([nH]c3ccc(C#CC4CC4)cc13)CCCC2", "read-out": "binding", "method": "competition with immobilised ligand", "tested at": "1 µM", "remaining binding [%]": 100}
{"Structure (SMILES)": "CN(C)c1ncc(F)c(-c2cnn3ncccc23)n1", "read-out": "binding", "tested at": "1 µM", "remaining binding [%]": 100}
{"Structure (SMILES)": "O=C(O)[C@@H]1[C@@H](Cn2nnc3ccccc3c2=O)CC[C@H]1C(=O)c1ccc(OCCC2CCOCC2)cc1", "read-out": "cell-free assay", "method": "competition with immobilised ligand", "tested at": "1 µM", "remaining binding [%]": 100}
{"Structure (SMILES)": "Cc1cnn2ncc(-c3ccnc(N(C)C)n3)c2c1", "read-out": "binding", "tested at": "1 µM", "remaining binding [%]": 80}
{"Structure (SMILES)": "COc1ccc2c(O[C@@H]3C[C@H]4C(=O)N[C@]5(C(=O)O)CC5/C=C\\CCCCC[C@H](NC(=O)OC5CCCC5)C(=O)N4C3)cc(-c3csc(NC(=O)C(C)C)n3)nc2c1C (stereo partly drawn)", "read-out": "cell-free assay", "method": "competition with immobilised ligand", "tested at": "1 µM", "remaining binding [%]": 93}
